The RNAGym collection of RNA variant scans (doi:10.1126/science.aae0568)
Fewer inactive variants are shown than the library holds.

B1: tRNA (parent)
chain: GUUCCGUUGGCGUAAUGGUAACGCGUCUCCCUCCUAAGGAGAAGACUGCGGGUUCGAGUCCCGUACGGAACG

Variants of: B1
Assay: yeast fitness relative to wild type (ratio to wild type); higher = fitter; tRNA-Arg(CCU), competitive growth, 37 C, YPD
Summary of the method: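 A pool of Saccharomyces cerevisiae strains, each with a tRNA-Arg(CCU) gene variant at the native genomic locus, was competed in YPD at 37°C for 24 hours across six parallel replicates. The variants had been chemically synthesised at a 3% per-site mutation rate over 69 sites, and gene amplicons before and after competition were read by 100-nucleotide paired-end sequencing. Darwinian fitness relative to wild type rested on changes in genotype frequencies. Genotypes required ≥ 100 starting reads, and estimates < 0.5 were set to 0.5.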

| Variant | yeast fitness |
| --- | --- |
| C4U C5U C31G A45G | ≤ 0.5 |
| C4G U26A C27U A43G C55U C62U | 0.589 |
| C4G C33A | 0.653 |
| C4G U7C C27A A70U | ≤ 0.5 |
| C4G G56A C66G | ≤ 0.5 |
| C4U A36G G39A | 0.679 |
| C4U A37U A70U | 0.676 |
| C4U A20G C55U A65G | ≤ 0.5 |
| C4G C31A A42C | ≤ 0.5 |
| C4U A21G C46A U54C | 0.791 |
| C4G A15G G17C C34A | 0.598 |
| C4G C22U C27U | 0.657 |
| C4G G6A C11U C61U | ≤ 0.5 |
| C4G A14G U64C | ≤ 0.5 |
| C4G G18C G68A | ≤ 0.5 |
| C4G C33U C55A | ≤ 0.5 |
| C4G G12C U35A C49G C66U | 0.658 |
| C4U A14C C22U C34U | ≤ 0.5 |
| C4U C5G C31G G50C | ≤ 0.5 |
| C4G U7G G12C A20U A70U | ≤ 0.5 |
| C4U A40U G68U | 0.708 |
| C4G A42C G50A | ≤ 0.5 |
| C4U A20G A45U C49U C61U C62G A69C | ≤ 0.5 |
| C4G U13A U54A | ≤ 0.5 |

| Variant | yeast fitness |
| --- | --- |
| C4G A45G U54A | ≤ 0.5 |
| C4G C24A C46U A70G | ≤ 0.5 |
| C4U A20G C29G U32A C62A | ≤ 0.5 |
| C4G G17A A45C | ≤ 0.5 |
| C4G U32C A70U | 0.742 |
| C4U A15C C30G C49U A69C A70G | ≤ 0.5 |
| C4U A40G A43U C55G | 0.584 |
| C4G A21G A45U C49U | ≤ 0.5 |
| C4G G23C C61G | ≤ 0.5 |
| C4G C11G C55U C61A G67A | ≤ 0.5 |
| C4G A45U | 0.91 |
| C4U A36G C61U | 0.73 |
| C4U A43G | 1 |
| C4G C27G C46G U54C | 0.64 |
| C4G G9A C22U C46G G56C | ≤ 0.5 |
| C4G A42G A45U C66U | 0.659 |
| C4G U13A | 0.874 |
| C4G C61A C62U A65U A69C | ≤ 0.5 |
| C4G C5U U8A G12A G48A | ≤ 0.5 |
| C4G A20U C46U | 0.614 |
| C4G U7A C22U | ≤ 0.5 |
| C4G U16A G63A | 0.534 |
| C4U C5G C11U C29U U32A C33U G67U A70G | ≤ 0.5 |
| C4G C29U A43G U53G G63A | ≤ 0.5 |

| Variant | yeast fitness |
| --- | --- |
| C4G C5G U8C G23C C29U A45U C60U C62U A70C | ≤ 0.5 |
| C4U A20C C22U U47G G67A A69U | ≤ 0.5 |
| C4G C30A A45U C55U | ≤ 0.5 |
| C4G A21U U54G | 0.607 |
| C4G C22U C30A C34U G38C | ≤ 0.5 |
| C4G A14U A37U U53C A69U | ≤ 0.5 |
| C4G U8G C27G | 0.567 |
| C4G U26A C27U A43G C55U C66U | ≤ 0.5 |
| C4G C60U C61G | ≤ 0.5 |
| C4G A43C | 0.853 |
| C4G G10C C34U C46G | ≤ 0.5 |
| C4G U26A A57G | ≤ 0.5 |
| C4G G48A | 0.876 |
| C4G C30G A69C A70G | ≤ 0.5 |
| C4U C11G U16C C34A C60U A69G | ≤ 0.5 |
| C4G C5G C31A U35C C46A G67A | ≤ 0.5 |
| C4G U59C | 0.771 |
| C4U A15U U16A G23C A57U A69U | ≤ 0.5 |
| C4G G17C C22A C27G C33U C49G | ≤ 0.5 |
| C4G A15G U26G | ≤ 0.5 |
| C4G A40U A69U | 0.72 |
| C4G U16C C29G A36U A70G | ≤ 0.5 |
| C4G C22U C34G A36U G67A | ≤ 0.5 |
| C4G A20U G56C | ≤ 0.5 |

| Variant | yeast fitness |
| --- | --- |
| C4U A14U C46U | 0.577 |
| C4G A43C C62A | ≤ 0.5 |
| C4G G10A C30G A43G A57U | ≤ 0.5 |
| C4G U26A U47G U54C | ≤ 0.5 |
| C4G C11U A14U C30G A69U | ≤ 0.5 |
| C4G C34G U59A | ≤ 0.5 |
| C4G C60G | 0.615 |
| C4G A37U C60U | ≤ 0.5 |
| C4U A42G U47C G58A | ≤ 0.5 |
| C4G C30A A42U C55U C66A | ≤ 0.5 |
| C4U A45C G51A | 0.501 |
| C4G G9A C27U C46G G48A C62G G68C | ≤ 0.5 |
| C4G A14G C31A | 0.528 |
| C4G C24U U59C | ≤ 0.5 |
| C4U A42C C61G A65U | 0.62 |
| C4G U13G U16C | 0.566 |
| C4G U13G U16A | ≤ 0.5 |
| C4U A21G C46A | 0.899 |
| C4G C11G C27G A57G U59G | ≤ 0.5 |
| C4G A21C C22A C27G C34U G56A G67C | ≤ 0.5 |
| C4U A15U C30A A40G C66U | 0.6 |
| C4U A36U G41C C55U U64C | 0.587 |
| C4G U13A G18A G52A C55G | ≤ 0.5 |
| C4G A40U A42C A57C | ≤ 0.5 |

| Variant | yeast fitness |
| --- | --- |
| C4G C30A G50U C66U | ≤ 0.5 |
| C4U A21G C49U | 1.01 |
| C4G U7C C22U C27A U59G | ≤ 0.5 |
| C4G C30G G38A A42U | ≤ 0.5 |
| C4G C5G C11A G38A | ≤ 0.5 |
| C4U A21G C31G C34G | 0.596 |
| C4G G12A C24U A70C | ≤ 0.5 |
| C4G G12A G38C C66U | ≤ 0.5 |
| C4G G17A C29U C62U | ≤ 0.5 |
| C4U A65G | 0.877 |
| C4U A65C | 0.873 |
| C4G G10C C31U U53A | ≤ 0.5 |
| C4U C5A A36C A42G G52A | 0.578 |
| C4U C11G C22G C62U | ≤ 0.5 |
| C4G G17A C22A G38A | 0.638 |
| C4G A57C | 0.57 |
| C4G C49U C62U | 0.653 |
| C4G A36G | 0.939 |
| C4G C5A C27A C61A | ≤ 0.5 |
| C4G C11G C33G U47A | ≤ 0.5 |
| C4G U28G | 0.696 |
| C4G G17A C55U A70G | ≤ 0.5 |
| C4G C29G A37G | 0.598 |
| C4G G17C A20U A37C | 0.717 |

| Variant | yeast fitness |
| --- | --- |
| C4G A21G U32A | 0.672 |
| C4G C29A C46A G58A | 0.525 |
| C4G C5G C29G | ≤ 0.5 |
| C4G C11G C55U C61A G68A | ≤ 0.5 |
| C4U A37G G39C C61U | ≤ 0.5 |
| C4G G17A G41C G58A | ≤ 0.5 |
| C4G A37G A43G A69U | ≤ 0.5 |
| C4G G9C C34A A36G A40C | ≤ 0.5 |
| C4G U8C C31G C33G G58C C60U A70C | ≤ 0.5 |
| C4U A36C U59A | ≤ 0.5 |
| C4G A37U | 0.681 |
| C4U A20U A40U G52A A69U | ≤ 0.5 |
| C4U A15U U28C A57G C61G | ≤ 0.5 |
| C4G A15G G23A C34G G67A | 0.556 |
| C4G G6C A43U G48A C66G | 0.512 |
| C4G U7A U19C A20C C55A G68C | ≤ 0.5 |
| C4U C5G C29G C31G A37U C66A | ≤ 0.5 |
| C4G C31G G38U | ≤ 0.5 |
| C4G G9A | 0.916 |
| C4G C5A | 0.765 |
| C4G A15G G17A C34A | ≤ 0.5 |
| C4G C31U G48C | 0.647 |
| C4U A42C A43C C49U A70C | ≤ 0.5 |
| C4U A36U A40C A65C | ≤ 0.5 |

| Variant | yeast fitness |
| --- | --- |
| C4G U7G A20G A65U | ≤ 0.5 |
| C4G A15G C22G G23A C49A | ≤ 0.5 |
| C4G G41U C61A C66U | ≤ 0.5 |
| C4G A15G A20G G23A C34G G67A | ≤ 0.5 |
| C4G G56A | 0.927 |
| C4U C11A A37C G67C | ≤ 0.5 |
| C4U A42U | 0.944 |
| C4G C11G C55U | ≤ 0.5 |
| C4U A37C G63A | 0.593 |
| C4U C5G G41A U59C | ≤ 0.5 |
| C4G A45G A57U C66U | 0.512 |
| C4G G12U A14C C49U | ≤ 0.5 |
| C4G U26A U32C | 0.565 |
| C4G G17A A40G | ≤ 0.5 |
| C4G G12U A14C C49U C66U | ≤ 0.5 |
| C4G C24U C33G A65U C66U A69C | 0.584 |
| C4G C29A | 0.757 |
| C4U A14G A21G C49U | 0.677 |
| C4G C31A C33G G51C C60G | ≤ 0.5 |
| C4G A40G C55U | ≤ 0.5 |
| C4G G6C G25A C29A C31A C33G G41C | ≤ 0.5 |
| C4G G18A C66U | 0.524 |
| C4G C30G G50U | ≤ 0.5 |
